Laboratory results taken from ChEMBL document CHEMBL1129688, “ATP-citrate lyase as a target for hypolipidemic intervention. Design and synthesis of 2-substituted butanedioic acids as novel, potent inhibitors of the enzyme” (J Med Chem, 1996).
Each block holds one molecule with its values, some of them ahead of it.

Tests used:
[1] = molecular target: T1, ATP-citrate synthase (Homo sapiens, UniProt P53396); experiment: (§1) Inhibitory activity against human recombinant ATP-Citrate Lyase activity was measured by the […] dehydrogenase catalyzed reduction of oxaloacetate by NADH
T1 sequence (P53396 whole entry): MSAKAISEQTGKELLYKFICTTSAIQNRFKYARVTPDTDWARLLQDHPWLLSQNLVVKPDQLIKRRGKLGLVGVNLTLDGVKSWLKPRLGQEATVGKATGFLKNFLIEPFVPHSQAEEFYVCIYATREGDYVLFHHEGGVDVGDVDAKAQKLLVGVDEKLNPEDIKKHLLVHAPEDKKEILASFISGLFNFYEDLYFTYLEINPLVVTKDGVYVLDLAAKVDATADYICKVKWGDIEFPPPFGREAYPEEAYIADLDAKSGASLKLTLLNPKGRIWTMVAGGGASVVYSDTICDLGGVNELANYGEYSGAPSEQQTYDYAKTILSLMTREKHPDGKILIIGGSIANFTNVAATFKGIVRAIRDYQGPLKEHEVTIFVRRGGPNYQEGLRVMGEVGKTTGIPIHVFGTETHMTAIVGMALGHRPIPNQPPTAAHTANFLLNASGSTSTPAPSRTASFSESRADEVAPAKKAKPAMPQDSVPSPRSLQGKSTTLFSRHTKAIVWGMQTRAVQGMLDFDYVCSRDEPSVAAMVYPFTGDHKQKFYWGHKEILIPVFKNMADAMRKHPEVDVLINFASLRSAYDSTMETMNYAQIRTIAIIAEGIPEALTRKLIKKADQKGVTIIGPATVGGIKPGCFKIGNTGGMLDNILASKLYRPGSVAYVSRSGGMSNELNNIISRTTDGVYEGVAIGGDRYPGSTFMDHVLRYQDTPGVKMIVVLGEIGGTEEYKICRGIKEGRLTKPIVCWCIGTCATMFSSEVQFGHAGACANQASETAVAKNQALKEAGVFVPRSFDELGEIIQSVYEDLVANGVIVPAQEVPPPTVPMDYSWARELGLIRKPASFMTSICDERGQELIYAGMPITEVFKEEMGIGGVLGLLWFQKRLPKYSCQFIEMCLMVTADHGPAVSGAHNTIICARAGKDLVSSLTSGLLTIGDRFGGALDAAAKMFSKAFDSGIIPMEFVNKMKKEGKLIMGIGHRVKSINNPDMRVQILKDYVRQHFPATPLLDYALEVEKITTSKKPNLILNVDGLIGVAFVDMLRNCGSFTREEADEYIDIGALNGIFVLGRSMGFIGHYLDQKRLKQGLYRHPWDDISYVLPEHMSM
Outline: (§2)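 Purified rat ACL or recombinant human ACL was assayed by coupling oxaloacetate formation to malate dehydrogenase reduction with NADH. Buffer: Tris 100 mM pH 8.0, MgCl2 10 mM, KCl 10 mM, DTT 10 mM, plus ATP and NADH. CoA was 200 μM, and citrate was added to 100 μM (its Km) to start the reaction. A340 decrease was followed over 20 min. Ki came from fitting v = Vmax/(2 + [I]/Ki), assuming citrate-competitive inhibition.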

[2] = molecular target: T2, ATP-citrate synthase (Rattus norvegicus, UniProt P16638); experiment: Inhibition of recombinant ATP-Citrate Lyase activity as […] dehydrogenase catalyzed reduction of oxaloacetate by NADH; settings: in the assay text read “purified rat ATP-Citrate Lyase” for “recombinant ATP-Citrate Lyase”; outline: as §2
T2 sequence (P16638 whole entry): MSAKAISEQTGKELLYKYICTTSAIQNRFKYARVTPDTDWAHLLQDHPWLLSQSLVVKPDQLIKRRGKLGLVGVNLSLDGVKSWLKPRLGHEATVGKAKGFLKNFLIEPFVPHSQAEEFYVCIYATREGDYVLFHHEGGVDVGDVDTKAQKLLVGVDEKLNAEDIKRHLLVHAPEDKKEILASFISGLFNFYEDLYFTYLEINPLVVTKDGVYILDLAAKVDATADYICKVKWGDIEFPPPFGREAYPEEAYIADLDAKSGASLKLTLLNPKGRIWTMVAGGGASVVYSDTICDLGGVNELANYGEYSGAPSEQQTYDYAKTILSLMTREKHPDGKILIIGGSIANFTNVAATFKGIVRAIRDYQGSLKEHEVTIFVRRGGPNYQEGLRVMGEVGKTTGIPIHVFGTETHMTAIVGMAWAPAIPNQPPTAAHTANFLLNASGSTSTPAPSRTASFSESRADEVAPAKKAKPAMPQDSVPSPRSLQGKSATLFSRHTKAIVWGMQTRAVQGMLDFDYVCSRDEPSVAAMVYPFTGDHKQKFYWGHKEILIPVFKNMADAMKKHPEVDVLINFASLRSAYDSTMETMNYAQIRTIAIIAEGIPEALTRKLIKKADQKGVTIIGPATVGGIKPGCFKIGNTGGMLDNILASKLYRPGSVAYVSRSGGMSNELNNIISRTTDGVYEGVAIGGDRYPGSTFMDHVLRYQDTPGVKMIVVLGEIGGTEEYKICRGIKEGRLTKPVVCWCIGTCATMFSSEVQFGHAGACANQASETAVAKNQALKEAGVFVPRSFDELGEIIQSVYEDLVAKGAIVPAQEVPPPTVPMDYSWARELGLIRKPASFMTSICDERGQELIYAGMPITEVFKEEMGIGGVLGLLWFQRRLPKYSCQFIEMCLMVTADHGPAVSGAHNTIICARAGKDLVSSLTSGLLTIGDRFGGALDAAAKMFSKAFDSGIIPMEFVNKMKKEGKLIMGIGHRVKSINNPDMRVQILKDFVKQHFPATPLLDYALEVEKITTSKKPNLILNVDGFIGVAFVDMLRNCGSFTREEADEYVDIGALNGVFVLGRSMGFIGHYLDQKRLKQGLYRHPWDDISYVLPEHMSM

[3] = molecular target: T2, ATP-citrate synthase; experiment: Inhibitory activity against rat ATP-citrate lyase activity by the […] dehydrogenase catalyzed reduction of oxaloacetate by NADH.; outline: as §2
[4] = test system: HepG2; experiment: Percent control of ATP levels in human hepatoma cell line HepG2 at 10 uM concentration; format: functional
Outline: (§3)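 Serum-starved HepG2 cells (grown to 80–90% confluence in DMEM/10% FCS, then overnight without serum) were exposed to vehicle or compound at the stated final concentration for 2.5 h. Cellular ATP was then measured as a toxicity check and expressed as % of vehicle control.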

[5] = test system: HepG2; experiment: Percent reduction of cholesterol synthesis in human hepatoma cell line HepG2 at 10 uM concentration; format: functional; set-up: scale not given: the % may be the effect or the level left
Outline: (§4)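 HepG2 cells were grown in DMEM with Hepes, bicarbonate, glutamine and 10% FCS to 80–90% confluence, then kept overnight serum-free. Vehicle or compound was added at the stated final concentration for 2.5 h. ³H2O (71 μCi/mmol) was present for the final 90 min. Synthesis rates came from ³H incorporated into cellular cholesterol or fatty acids, relative to vehicle control.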

[6] = test system: HepG2; experiment: Percent control of ATP levels in human hepatoma cell line HepG2 at 30 uM concentration; format: functional; outline: as §3
[7] = test system: HepG2; experiment: Percent reduction of fatty acid synthesis in human hepatoma cell line HepG2 at 10 uM concentration; format: functional; set-up: scale not given: the % may be the effect or the level left; outline: as §4
[8] = molecular target: T3, ATP-citrate synthase (Homo sapiens) (UniProt P53396); experiment: as §1; settings: concentration not given here; outline: as §2
T3 sequence (whole entry): T1 sequence (P53396 whole entry)

[9] = test system: HepG2; experiment: Percent reduction of fatty acid synthesis in human hepatoma cell line HepG2 at 1000 uM concentration; format: functional; outline: as §4
[10] = test system: HepG2; experiment: Percent control of ATP levels in human hepatoma cell line HepG2 at 1000 uM concentration; format: functional; outline: as §3
[11] = test system: HepG2; experiment: Percent reduction of cholesterol synthesis in human hepatoma cell line HepG2 at 1000 uM concentration; format: functional; outline: as §4

Compound: O=C(O)CC(O)(CSCCCCCCc1c(Cl)cncc1Cl)C(=O)O (stereo unspecified)
Ki [1]: 121 µM

Compound: Cc1ccc(CCCCCCSCC(O)(CC(=O)O)C(=O)O)c(C)c1 (stereo unspecified)
Ki [2]: 160 µM

Compound: O=C(O)CC(O)(CSCCCc1ccc(Cl)cc1Cl)C(=O)O (stereo unspecified)
Ki [2]: 390 µM

Compound: COC(=O)CC(CSCCCCCCc1ccc(Cl)cc1Cl)C(=O)OC (stereo unspecified)
Control [4]: 96%
Control [5]: 78%
Control [6]: 91%
Control [7]: 105%

Compound: O=C(O)CC(O)(CSCCCCCCc1ccccn1)C(=O)O (stereo unspecified)
inhibition [8]: 30%

Compound: O=C(O)CC(O)(CSCCCCCCc1ccc(Br)cc1)C(=O)O (stereo unspecified)
Ki [3]: 31 µM

Compound: O=C(O)CC(O)(CC(=O)CCCCCc1ccc(Cl)cc1Cl)C(=O)O (stereo unspecified)
Ki [3]: 25 µM

Compound: O=C(O)CC(O)(CSCCCCCCc1ccc(F)cc1F)C(=O)O (stereo unspecified)
Ki [2]: 270 µM

Compound: O=C(O)CC(O)(CSCCCCCCc1cccc(Cl)c1Cl)C(=O)O (stereo unspecified)
Ki [3]: 7.3 µM

Compound: O=C(O)CC(O)(CSCCCC/C=C\c1ccc(Cl)cc1Cl)C(=O)O (stereo unspecified)
Ki [3]: 7.4 µM

Compound: O=C(O)CC(O)(CSCCCCCc1ccccc1)C(=O)O (stereo unspecified)
Ki [3]: 490 µM

Compound: O=C(O)CC(O)(CSCCCCCOc1ccc(Cl)cc1Cl)C(=O)O (stereo unspecified)
Ki [3]: 67 µM

Compound: O=C(O)CC(O)(CSCCCCCCc1c(Cl)cccc1Cl)C(=O)O (stereo unspecified)
Ki [3]: 76 µM

Compound: O=C(O)CC(O)(CSCCCCCCc1ccc(Cl)cc1)C(=O)O (stereo unspecified)
Ki [3]: 71 µM

Compound: O=C(O)CC(O)(CSCCCc1ccc2ccccc2c1)C(=O)O (stereo unspecified)
Ki [1]: 300 µM

Compound: O=C(O)CC(O)(CSCCCCCC(=O)c1ccc(Cl)cc1Cl)C(=O)O (stereo unspecified)
Ki [3]: 130 µM

Compound: O=C(O)CC(O)(CSCCCCCCc1ccc(C(=O)O)cc1)C(=O)O (stereo unspecified)
Ki [3]: 420 µM

Compound: O=C(O)CC(O)(CSCc1ccc(Cl)cc1Cl)C(=O)O (stereo unspecified)
Ki [3]: 410 µM

The next lines start with results.

Ki [3]: 2.9 µM
Compound: O=C(O)CC(O)(CCCCCCCCc1ccc(Cl)cc1Cl)C(=O)O (stereo unspecified)

Ki [2]: 480 µM
Compound: O=C(O)CC(O)(CSCCc1ccc(Cl)cc1Cl)C(=O)O (stereo unspecified)

Ki [3]: 500 µM
Compound: NS(=O)(=O)c1ccc(CCCCCCSCC(O)(CC(=O)O)C(=O)O)cc1 (stereo unspecified)

Ki [2]: 10 µM
Compound: O=C(O)CC(O)(CSCCCCCCc1c(Cl)cc(Cl)cc1-c1ccccc1)C(=O)O (stereo unspecified)

Ki [3]: 1.2 µM
Compound: O=C(O)CC(O)(CC(=O)CCCCCCc1ccc(Cl)cc1Cl)C(=O)O (stereo unspecified)
Fatty acid synthesis (% of vehicle control) [9]: 102%
Control [4]: 102%
Control [5]: 108%
Control [10]: 107%
Control [7]: 98%
Cholesterol synthesis (% of vehicle control) [11]: 102%

Ki [3]: 12 µM
Compound: O=C(O)CC(O)(CSCCCCCNc1ccc(Cl)cc1Cl)C(=O)O (stereo unspecified)

Ki [2]: 75 µM
Compound: O=C(O)CC(O)(CSCCCCCCc1ccccc1[N+](=O)[O-])C(=O)O (stereo unspecified)

Ki [3]: 150 µM
Compound: O=C(O)CC(O)(CSCCCCCCc1cccc(Cl)c1)C(=O)O (stereo unspecified)

Ki [3]: 10.5 µM
Compound: O=C(O)CC(O)(CCCCCCCc1ccc(Cl)cc1Cl)C(=O)O (stereo unspecified)
